# According to article PMC5916823 (Molecular cell, 2018):
# Legend:
# surface groove of MCL-1 = conditions: ref Kotschy et al., 2016; cited from earlier work
# [1] = ref Kotschy et al., 2016; cited from earlier work
# SEC = target: the molecule itself; test: SEC
# BIM = format: binding, mouse; conditions: Mcl-1-deleted murine livers reconstituted by scAAV; MS in duplicate
# In short: (§1)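 Mcl-1 floxed mice (6–8 weeks, mixed sex) received tail-vein scAAV-LP1-Cre (2×10^11 genome copies) plus GFP control or FLAG-MCL-1 (wild-type, OMM-only or Matrix-only isoform) vectors (5×10^10 copies). Two weeks later, liver mitochondria were isolated by differential centrifugation and a 70%/30% Percoll gradient. Anti-FLAG M2 IP was run in 0.5% NP40/Tris pH 7.5 for 90 min, with FLAG-peptide elution. Three livers were pooled per IP; MS was run in duplicate, Sequest, ~1% FDR.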
# PUMA = format: binding, mouse; conditions: Mcl-1-deleted murine livers reconstituted by scAAV; MS in duplicate
# In short: as §1
# MCAD = format: binding, mouse; conditions: Mcl-1-deleted murine livers reconstituted by scAAV; MS in duplicate
# In short: as §1
# SCAD = format: binding, mouse; conditions: Mcl-1-deleted murine livers reconstituted by scAAV; MS in duplicate
# In short: as §1
molecule,measurement,setting,value
Cc1c(-c2c(-c3ccc(F)o3)sc3ncnc(O[C@H](Cc4ccccc4OCc4ccnn4CC(F)(F)F)C(=O)O)c23)ccc(OCCN2CCN(C)CC2)c1Cl [S63845],Selectivity for MCL-1,surface groove of MCL-1,selectively targets the surface groove of MCL-1
same,Toxicity in treated mice,[1],"lack of overt toxicity, including cardiotoxicity"
"recombinant human VLCAD (aa 40-655), His-tagged (enzyme, UniProt P49748-1 40-655, looked up) YAGGAAQLALDKSDSHPSDALTRKKPAKAESKSFAVGMFKGQLTTDQVFPYPSVLNEEQTQFLKELVEPVSRFFEEVNDPAKNDALEMVEETTWQGLKELGAFGLQVPSELGGVGLCNTQYARLVEIVGMHDLGVGITLGAHQSIGFKGILLFGTKAQKEKYLPKLASGETVAAFCLTEPSSGSDAASIRTSAVPSPCGKYYTLNGSKLWISNGGLADIFTVFAKTPVTDPATGAVKEKITAFVVERGFGGITHGPPEKKMGIKASNTAEVFFDGVRVPSENVLGEVGSGFKVAMHILNNGRFGMAAALAGTMRGIIAKAVDHATNRTQFGEKIHNFGLIQEKLARMVMLQYVTESMAYMVSANMDQGATDFQIEAAISKIFGSEAAWKVTDECIQIMGGMGFMKEPGVERVLRDLRIFRIFEGTNDILRLFVALQGCMDKGKELSGLGSALKNPFGNAGLLLGEAGKQLRRRAGLGSGLSLSGLVHPELSRSGELAVRALEQFATVVEAKLIKHKKGIVNEQFLLQRLADGAIDLYAMVVVLSRASRSLSEGHPTAQHEKMLCDTWCIEAAARIREGMAALQSDPWQQELYRNFKSISKALVERGGVVTSNPLGF",stoichiometry N,SEC,2
"FLAG-MCL-1: full-length protein, reconstituted into Mcl-1−/− murine livers (protein, UniProt P97287 1-331, looked up, full-length FLAG tag) MFGLRRNAVIGLNLYCGGASLGAGGGSPAGARLVAEEAKARREGGGEAALLPGARVVARPPPVGAEDPDVTASAERRLHKSPGLLAVPPEEMAASAAAAIVSPEEELDGCEPEAIGKRPAVLPLLERVSEAAKSSGADGSLPSTPPPPEEEEDDLYRQSLEIISRYLREQATGSKDSKPLGEAGAAGRRALETLRRVGDGVQRNHETAFQGMLRKLDIKNEGDVKSFSRVMVHVFKDGVTNWGRIVTLISFGAFVAKHLKSVNQESFIEPLAETITDVLVRTKRDWLVKQRGWDGFVEFFHVQDLEGGIRNVLLAFAGVAGVGAGLAYLIR",Interaction with BIM (FLAG pull-down),BIM,"pulled down native VLCAD and established physiologic interactors of MCL-1, such as BIM and PUMA"
same,Interaction with PUMA (FLAG pull-down),PUMA,"pulled down native VLCAD and established physiologic interactors of MCL-1, such as BIM and PUMA"
same,Interaction with MCAD (FLAG pull-down),MCAD,not MCAD or SCAD
same,Interaction with SCAD (FLAG pull-down),SCAD,not MCAD or SCAD
"FLAG-MCL-1^OMM: mutant MCL-1 construct with an internal FLAG tag that only generates the OMM isoform (protein, left off: FLAG, internal (at residue 134), kept) MFGLAANAVIGLNLYCGGASLGAGGGSPAGARLVAEEAKARREGGGEAALLPGARVVARPPPVGAEDPDVTASAERRLHKSPGLLAVPPEEMAASAAAAIVSPEEELDGCEPEAIGKRPAVLPLLERVSEAAKSSGADGSLPSTPPPPEEEEDDLYRQSLEIISRYLREQATGSKDSKPLGEAGAAGRRALETLRRVGDGVQRNHETAFQGMLRKLDIKNEGDVKSFSRVMVHVFKDGVTNWGRIVTLISFGAFVAKHLKSVNQESFIEPLAETITDVLVRTKRDWLVKQRGWDGFVEFFHVQDLEGGIRNVLLAFAGVAGVGAGLAYLIR",Interaction with BIM (FLAG pull-down),BIM,BIM and PUMA were enriched
same,Interaction with PUMA (FLAG pull-down),PUMA,BIM and PUMA were enriched
